Laboratory results published in ChEMBL document CHEMBL1124724, “Steroidal A ring aryl carboxylic acids: a new class of steroid 5 alpha-reductase inhibitors” (J Med Chem, 1990).

Experiments:
[1] = target: T1, Steroid 5-alpha-reductase (Rattus norvegicus, UniProt P24008+P31214); assay: Inhibition of Steroid 5-alpha-reductase of rat ventral prostate tissue; format: tissue-based, Prostate gland
T1 sequence (P24008 whole entry): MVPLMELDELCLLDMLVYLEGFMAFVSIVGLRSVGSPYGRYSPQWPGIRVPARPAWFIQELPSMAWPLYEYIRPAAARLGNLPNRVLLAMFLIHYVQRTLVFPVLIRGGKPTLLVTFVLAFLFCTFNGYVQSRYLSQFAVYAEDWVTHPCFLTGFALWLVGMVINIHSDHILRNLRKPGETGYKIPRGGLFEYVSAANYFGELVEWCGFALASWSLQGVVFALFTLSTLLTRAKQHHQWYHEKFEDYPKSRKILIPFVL
T1 sequence (P31214 whole entry): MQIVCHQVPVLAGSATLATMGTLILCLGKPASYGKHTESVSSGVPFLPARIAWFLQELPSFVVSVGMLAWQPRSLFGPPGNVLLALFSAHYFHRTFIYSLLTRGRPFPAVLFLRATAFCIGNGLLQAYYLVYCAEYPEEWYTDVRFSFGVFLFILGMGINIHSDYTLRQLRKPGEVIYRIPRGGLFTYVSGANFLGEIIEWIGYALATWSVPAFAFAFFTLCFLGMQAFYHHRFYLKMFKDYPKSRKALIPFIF
Method in brief: (§1)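 Activity is total 5α-reduced products (DHT + ADIOL) by radiolabel after ethyl acetate extraction. Ki,app is given as a range across microsome preparations; >10 000 means under 50% inhibition at highest concentration.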

[2] = Inhibition of Steroid 5-alpha-reductase of benign hyperplastic human prostatic tissue; settings: read-out: Ki app
Method in brief: (§2)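 Ethyl acetate quench with carrier steroids; product is DHT plus ADIOL from radiolabel split. Ki,app is given as a range over several microsome preparations; >10 000 means under 50% inhibition at top concentration.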

[3] = target: T1, Steroid 5-alpha-reductase; assay: In vitro inhibition against Steroid 5-alpha-reductase of whole rat ventral prostate tissue expressed as apparent inhibition constant; format: functional, tissue-based, Prostate gland; method in brief: as §1
[4] = target: T2, 3-oxo-5-alpha-steroid 4-dehydrogenase 2 (Homo sapiens, UniProt P31213); assay: In vitro inhibition against Steroid 5-alpha-reductase of benign hyperplastic human prostatic tissue expressed as apparent inhibition constant; format: functional; settings: read-out: Ki app; method in brief: as §2
T2 sequence (P31213 whole entry): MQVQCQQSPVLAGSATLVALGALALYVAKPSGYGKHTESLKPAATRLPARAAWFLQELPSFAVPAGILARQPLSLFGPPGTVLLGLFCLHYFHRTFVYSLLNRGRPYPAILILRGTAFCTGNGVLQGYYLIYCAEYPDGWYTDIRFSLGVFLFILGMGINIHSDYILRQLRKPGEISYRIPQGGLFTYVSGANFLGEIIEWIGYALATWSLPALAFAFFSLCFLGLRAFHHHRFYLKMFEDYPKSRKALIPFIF

CC(C)(C)NC(=O)[C@H]1CC[C@H]2[C@@H]3CCc4cc(C(=O)O)ccc4[C@H]3CC[C@]12C
Ki app [1]: 150 nM | Ki [2]: 43 nM

CC(C)(C)NC(=O)C1=CCC2C3CCc4cc(C(=O)O)ccc4C3CC[C@]12C (stereo not given in full)
Ki app [1]: 200 nM | Ki [2]: 60 nM

CC(C)N(C(=O)[C@H]1CC[C@H]2[C@@H]3CCc4cc(C(=O)O)c(C(=O)O)cc4[C@H]3CC[C@]12C)C(C)C
Ki app [3]: > 10000 nM | Ki [4]: 5000 nM

CC(C)N(C(=O)[C@H]1CC[C@H]2[C@@H]3CCc4cc(C(=O)O)c(Cl)cc4[C@H]3CC[C@]12C)C(C)C
Ki app [1]: 200 nM | Ki [2]: 35 nM

CC(C)N(C(=O)[C@H]1CC[C@H]2[C@@H]3CCc4c(ccc(C(=O)O)c4Cl)[C@H]3CC[C@]12C)C(C)C
Ki app [1]: 900 nM | Ki [2]: 120 nM

CC(C)N(C(=O)[C@H]1CCC2c3ccc4cc(C(=O)O)ccc4c3CC[C@@]21C)C(C)C (stereo not given in full)
Ki app [1]: 350 nM | Ki [2]: 36 nM

CC(C)N(C(=O)[C@H]1CCC2C3C=Cc4cc(C(=O)O)ccc4C3CC[C@@]21C)C(C)C (stereo not given in full)
Ki app [1]: 450 nM | Ki [2]: 30 nM

CC(C)N(C(=O)[C@H]1CC[C@H]2[C@@H]3CCc4cc(C(=O)O)c(C#N)cc4[C@H]3CC[C@]12C)C(C)C
Ki app [1]: 950 nM | Ki [2]: 65 nM

CC(C)N(C(=O)[C@H]1CC[C@H]2[C@@H]3CCc4cc(C(=O)O)c(Br)cc4[C@H]3CC[C@]12C)C(C)C
Ki app [1]: 260 nM | Ki [2]: 76 nM

CC(C)N(C(=O)[C@H]1CC[C@H]2[C@@H]3CCc4c(ccc(C(=O)O)c4F)[C@H]3CC[C@]12C)C(C)C
Ki app [1]: 500 nM | Ki [2]: 10 nM

CC(C)N(C(=O)[C@H]1CC[C@H]2[C@@H]3CCc4cc(C(=O)O)ccc4[C@H]3CC[C@]12C)C(C)C
Ki app [1]: 356 nM | Ki [2]: 20 nM

CC(C)N(C(=O)[C@H]1CC[C@H]2[C@@H]3CCc4c(ccc(C(=O)O)c4Br)[C@H]3CC[C@]12C)C(C)C
Ki app [1]: 1900 nM | Ki [2]: 212 nM

Cc1cc2c(cc1C(=O)O)CC[C@@H]1[C@@H]2CC[C@]2(C)[C@@H](C(=O)N(C(C)C)C(C)C)CC[C@@H]12
Ki app [1]: 340 nM | Ki [2]: 60 nM

CC(C)N(C(=O)[C@H]1CC[C@H]2[C@@H]3CCc4c(ccc(C(=O)O)c4C#N)[C@H]3CC[C@]12C)C(C)C
Ki app [1]: > 10000 nM | Ki [2]: 200 nM

Cc1c(C(=O)O)ccc2c1CC[C@@H]1[C@@H]2CC[C@]2(C)[C@@H](C(=O)N(C(C)C)C(C)C)CC[C@@H]12
Ki app [1]: 7000 nM | Ki [2]: 260 nM
